Experiments:
Coxsackievirus B2 = experiment: Antiviral activity against Coxsackie virus type B2; format: functional, organism-based; details: Enterovirus B
Yellow fever virus = experiment: Antiviral activity against Yellow fever virus 17D infected in BHK21 cells assessed as inhibition of virus-induced cytopathogenicity after 3 to 4 days by MTT assay; format: functional, cell-based; details: BHK-21
[1] = Inhibition of HCV NS5B polymerase; parameters: species or system Hepacivirus hominis
Poliovirus 1 = experiment: Antiviral activity against Polio virus type 1 strain sabin ATCC VR-1562 infected in african green monkey Vero-76 cells assessed as reduction in viral plaque after 2 days by crystal violet staining; format: functional, cell-based, Human poliovirus 1 strain Sabin; details: Enterovirus C, ATCC VR-1562, Vero 76, 48 h
Human alphaherpesvirus 1 = experiment: Antiviral activity against Herpes simplex virus type 1 KOS ATCC VR-1493 infected in african green monkey Vero-76 cells assessed as reduction in viral plaque after 3 days by crystal violet staining; format: functional, organism-based; details: Human alphaherpesvirus 1, KOS ATCC VR1493, Vero 76, 72 h
Outline: (§1)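 Vero-76 monolayers (2×10^5 cells/well) infected for 2 h at 50–100 PFU/well. Unadsorbed virus removed. D-MEM with 1% inactivated FBS, 0.75% methylcellulose and serial compound dilutions added. Incubation at 37 °C for 3 days (CVB-5, HSV-1) or 5 days (RSV). Fixed and stained with 50% ethanol/0.8% crystal violet, then plaques counted. EC50 by linear regression versus untreated controls.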

[2] = Cytotoxicity against african green monkey Vero 76 cells after 48 to 96 hrs by MTT assay; format: cell-based; details: chlorocebus sabaeus
[3] = Cytotoxicity against BHK21 cells by MTT assay; format: cell-based, Mesocricetus auratus; details: hamster, BHK-21 cells
Outline: (§2)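 Mock-infected MDBK (6×10^5 cells/mL, MEM-E with 10% horse serum) or BHK (1×10^6 cells/mL, MEM-E with 10% FBS) cells incubated with serial compound dilutions at 37 °C and 5% CO2. Viability measured by MTT after 48–96 h. CC50 by linear regression against untreated controls.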

[4] = test system: Human immunodeficiency virus 1; experiment: Antiviral activity against HIV1 3B infected in human MT4 cells assessed as inhibition of virus-induced cytopathogenicity after 4 days by MTT assay; format: functional, organism-based; details: Human immunodeficiency virus 1, 3B, MT4, 96 h
Outline: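 MT-4 cells (1×10^4/well) in RPMI with serial compound dilutions, infected with HIV-1 IIIB at 100 CCID50 (m.o.i. 0.01). Viability measured by MTT after 4 days at 37 °C. EC50 for 50% protection from cytopathogenicity obtained by linear regression against untreated controls.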

[5] = Cytotoxicity against MDBK cells after 48 to 96 hrs by MTT assay; format: cell-based, Bos taurus; details: cattle; outline: as §2
Vaccinia virus = experiment: Antiviral activity against Vaccinia virus Elstree-Lister ATCC VR-1549 infected in african green monkey Vero-76 cells assessed as reduction in viral plaque after 3 days by crystal violet staining; format: functional, organism-based; details: Orthopoxvirus vaccinia, Elstree-Lister ATCC VR-1549, Vero 76, 72 h
[6] = Antiviral activity against BVDV1 NADL ATCC VR-534 infected in MDBK cells assessed as inhibition of virus-induced cytopathogenicity after 3 to 4 days by MTT assay; format: functional, cell-based, Bovine viral diarrhea virus 1-NADL; details: Bovine viral diarrhea virus isolates and strains, ATCC VR-534, MDBK
Outline: (§3)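 BHK (5×10^4/well) or MDBK (3×10^4/well) cells grown to confluent monolayers overnight, infected at m.o.i. 0.01 in maintenance MEM-Earl with 0.5% inactivated FBS. Serially diluted compounds added after 1 h. Viability read by MTT after 3–4 days at 37 °C. Values are expressed as % of untreated controls, and EC50 is derived by linear regression. Duplicate samples.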

[7] = test system: Vesicular stomatitis Indiana virus; experiment: Antiviral activity against Vesicular stomatitis virus indiana ATCC VR-1540 infected in african green monkey Vero-76 cells assessed as reduction in viral plaque after 2 days by crystal violet staining; format: functional, organism-based; details: ATCC VR-1540, Vero 76, 48 h
[8] = Antiviral activity against Human respiratory syncytial virus A2 ATCC VR-1540 infected in african green monkey Vero-76 cells assessed as reduction in viral plaque after 5 days by crystal violet staining; format: functional, cell-based; details: ATCC VR-1540, Vero 76, 120 h; outline: as §1
[9] = Cytotoxicity against human MT4 cells after 96 hrs by MTT assay; format: cell-based
Outline: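 Exponentially growing MT-4 cells seeded at 1×10^5 cells/mL in RPMI-1640 with 10% FBS and incubated with serial compound dilutions at 37 °C and 5% CO2. Viability measured by MTT after 96 h. CC50 by linear regression against untreated controls.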

[10] = test system: Mammalian orthoreovirus 1; experiment: Antiviral activity against Reovirus 1 3651 ATCC VR-214 infected in BHK21 cells assessed as inhibition of virus-induced cytopathogenicity after 3 to 4 days by MTT assay; format: functional, organism-based; details: Mammalian orthoreovirus 1, 3651 ATCC VR-214, BHK-21; outline: as §3
Coxsackievirus B5 = experiment: Antiviral activity against Coxsackie virus type B5 Ohio-1 ATCC VR-29 infected in african green monkey Vero-76 cells assessed as reduction in viral plaque after 3 days by crystal violet staining; format: functional, organism-based; details: Enterovirus B, Ohio-1 ATCC VR-29, Vero 76, 72 h; outline: as §1

Row | Compound | EC50 (Coxsackievirus B2) [µM] | EC50 (Yellow fever virus) [µM] | IC50 [1] [µM] | EC50 (Poliovirus 1) [µM] | EC50 (Human alphaherpesvirus 1) [µM] | CC50 [2] [µM] | CC50 [3] [µM] | EC50 [4] [µM] | CC50 [5] [µM] | EC50 (Vaccinia virus) [µM] | EC50 [6] [µM] | EC50 [7] [µM] | EC50 [8] [µM] | CC50 at 96 h [9] [µM] | EC50 [10] [µM] | EC50 (Coxsackievirus B5) [µM]
1 | Nc1ccc(/C=C/c2nc3cc(Cl)ccc3[nH]2)cc1 | 7 | – | – | – | – | – | – | – | – | – | – | – | – | – | – | –
2 | CC(=O)c1ccc2[nH]c(-c3ccc(-c4ccc([N+](=O)[O-])cc4)cc3)nc2c1 | 1 | 0.5 | – | – | – | – | – | – | – | – | – | – | – | – | – | –
3 | O=C(O)c1ccc2c(c1)nc(-c1ccoc1)n2C1CCCCC1 | – | – | 1.6 | – | – | – | – | – | – | – | – | – | – | – | – | –
4 | O=C(O)c1ccc2c(c1)nc(-c1ccccn1)n2C1CCCCC1 | – | – | 4.3 | – | – | – | – | – | – | – | – | – | – | – | – | –
5 | COc1ccc(-c2nc3cc(C(C)=O)ccc3n2C2CCCCC2)cc1 | – | 13.4 | – | > 30 | > 30 | 30 | > 100 | > 27 | > 100 | > 30 | 21 | > 30 | > 30 | 27 | > 100 | > 30
6 | COc1ccc(-c2nc3cc(C(C)O)ccc3[nH]2)cc1 (configuration not stated) | – | > 100 | – | > 100 | > 100 | > 100 | > 100 | > 100 | > 100 | > 100 | > 100 | > 100 | > 100 | ≥ 100 | > 100 | > 100
7 | COc1ccc(-c2nc3cc(C(C)O)ccc3[nH]2)c(OC)c1 (configuration not stated) | – | > 100 | – | > 100 | > 100 | > 100 | > 100 | > 100 | > 100 | > 100 | > 100 | > 100 | > 100 | ≥ 100 | > 100 | > 100
8 | C/C(=N\NC(N)=S)c1ccc2[nH]c(-c3ccoc3)nc2c1 | – | > 100 | – | 100 | > 100 | 100 | > 100 | > 86 | > 100 | > 100 | 8 | > 100 | > 100 | 86 | > 100 | > 100
9 | Nc1ccc(/C=C/c2nc3ccccc3[nH]2)cc1 | 7 | – | – | – | – | – | – | – | – | – | – | – | – | – | – | –

From ChEMBL document CHEMBL2034874, “5-acetyl-2-arylbenzimidazoles as antiviral agents. Part 4” (Eur J Med Chem, 2012)
